Experimental findings from ChEMBL document CHEMBL1138900, “2,5-diketopiperazines as potent, selective, and orally bioavailable oxytocin antagonists. 3. Synthesis, pharmacokinetics, and in vivo potency” (J Med Chem, 2006) are described below.

Structures are written as SMILES. ≈ marks a conversion by molar mass, not a printed value.

The nature of data set [1]: Clearance in rat. Type of data set: ADME, organism-based. The conditions noted are these: in vivo. The essentials: (§1)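 Rat pharmacokinetics, n = 4; dosed at 5 mg/kg in 5% DMSO/95% PEG400. AUC in ng·h mL⁻¹, clearance in mL min⁻¹ kg⁻¹, half-life in h.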
A short description of data set [2]: Oral bioavailability in dog. Type of data set: ADME, organism-based, Canis lupus familiaris. The settings on record: in vivo.
A short description of data set [3]: Oral bioavailability in rat. Type of data set: ADME, organism-based. The conditions noted are these: in vivo.
Data set [4] in a line: Clearance in dog. Type of data set: ADME, organism-based, Canis lupus familiaris. The settings on record: in vivo. The essentials: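 Dog pharmacokinetics, n = 3; dosed at 0.6 mg/kg in 5% DMSO/95% PEG400. AUC reported as ng·h mL⁻¹ and clearance as mL min⁻¹ kg⁻¹.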
The nature of data set [5]: Lipophilicity, log D by CHI method. Type of data set: physicochemical. The settings on record: read-out: Log D. An outline of the steps: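 Lipophilicity determined by an HPLC-based method.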
In the next data set the target is T1, Oxytocin receptor (Homo sapiens, UniProt P30559).
T1 sequence (P30559 whole entry): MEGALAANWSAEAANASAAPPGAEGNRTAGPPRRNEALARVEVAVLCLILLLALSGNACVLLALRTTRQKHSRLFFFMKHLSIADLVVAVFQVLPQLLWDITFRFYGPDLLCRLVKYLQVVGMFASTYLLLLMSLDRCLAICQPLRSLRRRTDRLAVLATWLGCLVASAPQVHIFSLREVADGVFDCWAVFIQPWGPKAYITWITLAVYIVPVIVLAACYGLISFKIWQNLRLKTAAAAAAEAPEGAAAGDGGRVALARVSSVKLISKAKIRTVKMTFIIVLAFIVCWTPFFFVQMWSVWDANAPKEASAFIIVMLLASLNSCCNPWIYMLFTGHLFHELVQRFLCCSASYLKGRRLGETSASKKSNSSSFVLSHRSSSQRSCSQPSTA
Nature of the data set: Displacement of [3H]oxytocin from human OTR. Background: Loss of bound radioactivity is the signal in a displacement assay; it reports binding, not function.

Data set [6] is described as follows: AUC in rat. Type of data set: ADME, organism-based. Also noted: concentration or dose not given beside the values. The settings on record: plasma. The essentials: as §1
Data set [7] is described as follows: Solubility of the compound. Type of data set: physicochemical. An outline of the steps: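 Aqueous solubility (mg mL⁻¹) measured by precipitation followed by HPLC.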

Broadly, the clearance is the volume of plasma or blood freed of the substance per unit of time. As a reminder, the bioavailability is dose-corrected exposure relative to a reference, in per cent. Consider `CC(C)C[C@@H]1C(=O)N[C@H](C2Cc3ccccc3C2)C(=O)N1[C@@H](C(=O)NC(C)C)c1ccc(N(C)C)cc1`, for which the clearance amounted to 48 mL/min/kg in data set [1] and 15 mL/min/kg in data set [4]. Also, the bioavailability came out at 50% in data set [2] and 2% in data set [3].

As for `CC(C)C[C@@H]1C(=O)N[C@H](C2Cc3ccccc3C2)C(=O)N1[C@@H](C(=O)NCCN1CCCCC1)c1ccc(F)cc1`, in data set [5], the chromatographic logD was 2.

For the molecule `Cc1ccc([C@H](C(=O)NC(C)C)N2C(=O)[C@@H](C3Cc4ccccc4C3)NC(=O)[C@H]2CC(C)C)o1`, in data set [5], the chromatographic logD was determined as 3.3.

By Ki is commonly meant the equilibrium dissociation constant of an inhibitor or competing ligand from its target. As usually defined, the AUC is the area under the concentration-time curve, a measure of exposure. `CC(C)C[C@@H]1C(=O)N[C@H](C2Cc3ccccc3C2)C(=O)N1[C@@H](CO)c1ccc(F)cc1F` showed an inhibitory constant (Ki) at Oxytocin receptor of 12.6 nM. Also, in data set [6], the AUC was 567 ng·h/mL.

Take `CC(C)C[C@@H]1C(=O)N[C@H](C2Cc3ccccc3C2)C(=O)N1[C@@H](C(=O)N(C)Cc1ccccn1)c1ccc(F)cc1`: the chromatographic logD in data set [5] stood at 3.2.

As for `CC(C)C[C@@H]1C(=O)N[C@H](C2Cc3ccccc3C2)C(=O)N1[C@@H](C(=O)NC(C)(C)C)c1ccc2c(c1)OCO2`, the clearance in data set [1] is 34 mL/min/kg; in data set [4], 23 mL/min/kg. The molecule further showed a Ki on Oxytocin receptor of 3.98 nM. Moreover, the bioavailability in data set [2] was 14%; in data set [3], 48%. The chromatographic logD in data set [5] was 3.3.

On to `CC(C)C[C@@H]1C(=O)N[C@H](C2Cc3ccccc3C2)C(=O)N1[C@@H](C(=O)NCC(F)(F)F)c1ccc(F)cc1`, for which the chromatographic logD in data set [5] came to 3.3.

Take `CC(C)C[C@@H]1C(=O)N[C@H](C2Cc3ccccc3C2)C(=O)N1[C@@H](C(=O)NC(C)(C)C)c1ccc(N2CCC(O)CC2)cc1`: the values for the clearance in data set [1] and in data set [4] were 26 mL/min/kg and 21 mL/min/kg, respectively. On Oxytocin receptor, the Ki is 3.98 nM. Moreover, the bioavailability in data set [2] stood at 10%; in data set [3], 24%. In addition, the chromatographic logD in data set [5] was 2.4.

Regarding `CC(C)C[C@@H]1C(=O)N[C@H](C2Cc3ccccc3C2)C(=O)N1[C@@H](C(=O)NCCO)c1ccc(F)cc1`, the chromatographic logD in data set [5] came to 2.3.

Regarding `COc1ccc([C@H](C(=O)NC(C)(C)C)N2C(=O)[C@@H](C3Cc4ccccc4C3)NC(=O)[C@H]2CC(C)C)cc1F`, in data set [5], the chromatographic logD turned out to be 3.4.

Usually solubility stands for how much of the substance goes into solution per volume. `CC(C)C[C@@H]1C(=O)N[C@H](C2Cc3ccccc3C2)C(=O)N1[C@@H](C(=O)N1CC(O)C1)c1ccc(F)cc1F` gave a clearance in data set [1] of 19 mL/min/kg. In addition, the Ki at Oxytocin receptor was 0.631 nM. The same molecule came in with a bioavailability in data set [3] of 12%. Also, in data set [5], the chromatographic logD worked out at 2.8. In addition, the solubility in data set [7] came out at 187 µg/mL (≈ 366 µM). In data set [6], this molecule came in with an AUC of 540 ng·h/mL.

With `CCNS(=O)(=O)c1ccc(-c2ccc([C@H](C(=O)NC(C)(C)C)N3C(=O)[C@@H](C4Cc5ccccc5C4)NC(=O)[C@H]3CC(C)C)cc2)cc1`, in data set [5], the chromatographic logD amounted to 3.4.

Take `CC(C)C[C@@H]1C(=O)N[C@H](C2Cc3ccccc3C2)C(=O)N1[C@@H](C(=O)N1CCN(C)CC1)c1ccc(F)cc1`: the chromatographic logD in data set [5] was 2.7.

For `CC(C)C[C@@H]1C(=O)N[C@H](C2Cc3ccccc3C2)C(=O)N1[C@@H](C(=O)NC(C)(C)C)c1ccc2c(c1)CCO2`, the clearance was found to be 39 mL/min/kg in data set [1] and 14 mL/min/kg in data set [4]. This molecule also had a Ki on Oxytocin receptor of 3.98 nM. For the same molecule, the bioavailability in data set [2] turned out to be 9%; in data set [3] it was 27%. In data set [5], the chromatographic logD worked out at 3.4.

As for `CC[C@@H](C)[C@@H]1C(=O)N[C@H](C2Cc3ccccc3C2)C(=O)N1[C@@H](C(=O)NC(C)C)c1ccc(N2CCOCC2)cc1`, the clearance in data set [1] came out at 24 mL/min/kg; in data set [4] it was 6 mL/min/kg. On Oxytocin receptor, this molecule gave a Ki of 1.58 nM. For the same molecule, the bioavailability in data set [2] was 61%; in data set [3], 31%. In data set [5], the chromatographic logD worked out at 3.

In data set [1], `CC(C)C[C@@H]1C(=O)N[C@H](C2Cc3ccccc3C2)C(=O)N1[C@@H](C(N)=O)c1ccc(F)cc1F` came in with a clearance of 33 mL/min/kg. Besides, the Ki on Oxytocin receptor is 0.501 nM. Further, in data set [3], the bioavailability was determined as 22%. In addition, the chromatographic logD in data set [5] was determined as 2.5. In data set [7], this molecule had a solubility of 1 µg/mL (≈ 2.2 µM). Moreover, the AUC in data set [6] is 560 ng·h/mL.
